Assay outcomes deposited in PubChem by The Scripps Research Institute Molecular Screening Center.
A selection: hits, their analogues and other compounds. The true share with any hit is near 4.5%.
TAAR1 antagonist = antagonists of human TAAR1 | Q96RJ0 | CHO RD-HGA16 TAAR1, Fluo-8 calcium fluorescence, antagonist | inhibition, % at 3 µM | hit rate 1.5% among 360,000;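 active = inhibition above a per-plate cutoff, the mean inhibition of test compounds on that plate plus 3 SD, cut at about 49% in these data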;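 also: 0% = DMSO plus EC80 beta-PEA response and 100% = DMSO alone without agonist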
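System: RD-HGA16 CHO cells with stable hTAAR1 and Gα16 | Probe or stimulus: EC80 β-phenethylamine stimulus | Dosing: 3 µM, single point | Times: Dye loading 75 min at 37 °C, then 30 min room temperature | Measured by: Fluo-8 calcium-sensitive fluorescence | Read-out basis: % inhibition of agonist calcium response | Replicates: n of 1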
TAAR1 agonist = human TAAR1 agonism; Q96RJ0; CHO RD-HGA16 TAAR1, Fluo-8 calcium fluorescence; vehicle wells 0%, saturating PEA agonist 100%; activation, % at 3 µM; hit rate 0.99% among 360,000; AID 624467;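 active = activation above the mean activation of all test compounds in the run plus 3 SD, cut at about 38% in these data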
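System: CHO-derived RD-HGA16 cells with stable Gα16 and human TAAR1. Times: 17-24 h plating, Fluo-8 75 min 37 °C, 30 min RT. Measured by: calcium-sensitive Fluo-8 signal, excitation 470-495, emission 515-575 nm. Read-out basis: % activation relative to PEA EC100 response. Control set: DMSO and PEA EC100. Repeats: no replicates (n 1).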
OX1R antag-1 = OX1R (human) antagonism; inhibition, % at 6.6 µM; hit rate 1.8% among 330,000; OX1R-expressing cells, FRET antagonist read-out; AID 485270; in the data active = inhibition mostly above about 38%, no sharp cut-off; inactive = mostly below about 40%;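 also: 0% = agonist challenge alone and 100% = reference antagonist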
Target sequence (O43613 whole entry, looked up): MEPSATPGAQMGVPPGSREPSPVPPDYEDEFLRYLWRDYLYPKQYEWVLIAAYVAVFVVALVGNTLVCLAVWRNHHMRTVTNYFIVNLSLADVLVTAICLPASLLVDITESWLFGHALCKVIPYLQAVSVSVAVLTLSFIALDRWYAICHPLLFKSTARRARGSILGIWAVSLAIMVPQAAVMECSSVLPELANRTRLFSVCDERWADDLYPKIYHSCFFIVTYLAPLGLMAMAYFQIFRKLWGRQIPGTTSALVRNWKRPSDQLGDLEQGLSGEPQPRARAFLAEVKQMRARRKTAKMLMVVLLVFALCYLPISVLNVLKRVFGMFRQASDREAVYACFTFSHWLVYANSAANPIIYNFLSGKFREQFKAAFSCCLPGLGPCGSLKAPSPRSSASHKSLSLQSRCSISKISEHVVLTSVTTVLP
OX1R antag-2 = antagonists of human orexin 1 receptor. inhibition, % at 5 µM. hit rate 0.43% among 330,000. O43613. CHO/OX1R cells, Fluo-8 calcium fluorescence, orexin A;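 active = inhibition above its plate's threshold, mean inhibition of all tested compounds on the plate plus 3 SD, cut at about 37% in these data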;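 also: 0% = orexin A challenge wells and 100% = SB-334867-A antagonist wells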
CHO parental Ca = signal in parental CHO cells, OX1R antagonist counter-screen; AID 463079; inhibition, % at 5.6 µM; parental CHO-K1, ATP-induced calcium, Fluo-8 fluorescence; hit rate 0.63% among 330,000;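 active = inhibition above that plate's mean sample inhibition plus 3 SD, cut at about 26% in these data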;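 also: 0% = ATP-challenged DMSO wells and 100% = DMSO wells without ATP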
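Material – parental CHO cells · Reagent – ATP stimulus · Compound – single nominal dose of 5.6 µM per compound · Detection – Fluo-8 fluorescence · Read-out basis – percent inhibition of calcium signal · Controls – ATP-challenged DMSO wells low, unchallenged DMSO wells high · Repeats – no replicates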
GPR7 antag = antagonists of human GPR7 (neuropeptides B/W receptor 1). P48145. GPR7-expressing cells, fluorescence antagonist assay. inhibition, % at 4.4 µM. hit rate 1.1% among 290,000. AID 1861; in the data active = inhibition above about 16%, passing the limit was not always enough;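 also: cells stimulated with the agonist NPW; 0% = agonist with vehicle and 100% = vehicle without agonist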
Active calls of the source: *.

Results for O=[N+]([O-])c1nn(-c2ccc3c(c2)OCCO3)n(O)c1=NCCCO ?
TAAR1 antagonist: -3; TAAR1 agonist: 7; OX1R antag-1: 74*; OX1R antag-2: -19; CHO parental Ca: 5; GPR7 antag: 3

How did CCOC(=O)N1CCN(CCC(=O)c2ccc(Br)cc2)CC1 do in these assays?
TAAR1 antagonist: 4; TAAR1 agonist: 15; GPR7 antag: 5

Results for O=C1COc2ccc(S(=O)(=O)CCC(=O)N3CCN(c4cccc(Cl)c4)CC3)cc2N1 ?
TAAR1 antagonist: 10; TAAR1 agonist: 6; OX1R antag-1: 10; OX1R antag-2: -14; CHO parental Ca: 11; GPR7 antag: -5

Results for O=C(COC(=O)c1ccc([N+](=O)[O-])o1)NCc1ccccc1 ?
TAAR1 antagonist: -7; TAAR1 agonist: 2; OX1R antag-1: 26; OX1R antag-2: 5; CHO parental Ca: -12

How did COC(=O)[C@]12C[C@H](CC(=O)NCc3ccc(C)o3)C(=O)N(Cc3ccc4c(c3)OCO4)C1=C[C@H](C(C)(C)C)O[C@@H]2C do in these assays?
TAAR1 antagonist: -20; TAAR1 agonist: -1

How did Fc1ccccc1CSc1nncn1NCc1cccs1 do in these assays?
TAAR1 antagonist: 13; TAAR1 agonist: 9; OX1R antag-1: 10; OX1R antag-2: -7; CHO parental Ca: 5; GPR7 antag: 19*

How did O=C(Nc1cccnc1)c1cn(-c2ccccc2)nc1-c1cccs1 do in these assays?
TAAR1 antagonist: 50*; TAAR1 agonist: 11; OX1R antag-1: 18; OX1R antag-2: -14; CHO parental Ca: -15; GPR7 antag: 3

Results for NC(Cc1ccccc1)c1csc(Nc2ccc(C(=O)c3ccccc3)cc2)n1 (stereo unspecified) ?
TAAR1 antagonist: 27; TAAR1 agonist: 54*

What do the screens show for `CCS(=O)(=O)CCSc1nc2ccccc2s1`?
TAAR1 antagonist: 17; TAAR1 agonist: 1; OX1R antag-1: 14; OX1R antag-2: -16; CHO parental Ca: -15; GPR7 antag: -12

What do the screens show for `COc1ccc(CCNC(=O)c2cc3c(=O)n4ccccc4nc3n(CCN3CCOCC3)c2=N)cc1`?
TAAR1 antagonist: 18; TAAR1 agonist: 7; OX1R antag-1: 31; OX1R antag-2: -4; CHO parental Ca: -1; GPR7 antag: 10

How did N=c1c(C(=O)NCC2CCCO2)cc2c(=O)n3ccccc3nc2n1C1CCCC1 (stereo unspecified) do in these assays?
TAAR1 antagonist: -9; TAAR1 agonist: 0; OX1R antag-1: 45*; OX1R antag-2: -20; CHO parental Ca: -29; GPR7 antag: -5

Results for Cc1ccc(CN=c2c([N+](=O)[O-])nn(-c3ccc4c(c3)OCCO4)n2O)cc1 ?
TAAR1 antagonist: -8; TAAR1 agonist: 1; OX1R antag-1: 35; OX1R antag-2: -40; CHO parental Ca: -18; GPR7 antag: -2

How did CC(NC(=O)COC(=O)c1cc(S(=O)(=O)N2CCOCC2)ccc1F)c1ccccc1 (stereo unspecified) do in these assays?
TAAR1 antagonist: 11; TAAR1 agonist: 1; OX1R antag-1: 8; OX1R antag-2: -3; CHO parental Ca: -24

Results for O=C(Cc1ccccc1)Nc1ccccc1N1CCN(c2ccccc2)CC1 ?
TAAR1 antagonist: 16; TAAR1 agonist: 5; OX1R antag-1: 13; OX1R antag-2: -32; CHO parental Ca: -33; GPR7 antag: 0

Results for CCOC(=O)C[n+]1c(C)sc2ccc(OC)cc21 ?
OX1R antag-1: 13; OX1R antag-2: -32; CHO parental Ca: -3; GPR7 antag: 9

How did CCCCC(CC)CN=C(N)NC(N)=NCCCCCCN=C(N)NC(N)=NCC(CC)CCCC (stereo unspecified) do in these assays?
OX1R antag-1: 34; OX1R antag-2: 79*; CHO parental Ca: 84*

How did Cc1[nH]c2ccccc2c1CN1CCC(Cc2ccccc2)CC1 do in these assays?
TAAR1 antagonist: 7; TAAR1 agonist: 41*; OX1R antag-1: 21; OX1R antag-2: -15; CHO parental Ca: -7; GPR7 antag: 4

How did Cc1nn(-c2ccccc2)c(Cl)c1CN(C(=O)CCl)c1cccc2ccccc12 do in these assays?
TAAR1 antagonist: 50*; TAAR1 agonist: 11; OX1R antag-1: 23; OX1R antag-2: -19; CHO parental Ca: -12; GPR7 antag: 32*

How did COc1ccc(-c2cn3c(C)c(C(=O)Nc4ccncc4)sc3n2)cc1 do in these assays?
TAAR1 antagonist: 35; TAAR1 agonist: 9; OX1R antag-1: 3; OX1R antag-2: -28; CHO parental Ca: -1; GPR7 antag: -1

Results for O=C1/C(=C\c2cccc(O)c2)SC(=S)N1Cc1ccccc1 ?
TAAR1 antagonist: -10; TAAR1 agonist: 0; OX1R antag-1: 8; OX1R antag-2: -20; CHO parental Ca: 10; GPR7 antag: -13

What do the screens show for `CCN(C(=O)COC(=O)c1ccccc1NCc1ccco1)c1c(N)n(Cc2ccccc2)c(=O)[nH]c1=O`?
TAAR1 antagonist: -2; TAAR1 agonist: 5

Results for O=C(NCc1ccccc1Br)c1cccc2c1C(=O)c1ccc(N3CCOCC3)cc1S2(=O)=O ?
OX1R antag-1: 1; OX1R antag-2: 15; CHO parental Ca: -6

What do the screens show for `CSC1=NSC2=NC(=O)/C(=C\c3coc4ccccc4c3=O)C(=N)N12`?
TAAR1 antagonist: 107*; TAAR1 agonist: 383*; OX1R antag-1: 23; OX1R antag-2: 15; CHO parental Ca: 15; GPR7 antag: -1

Results for COc1cc2c(cc1OC)CN(c1ccc3ccccc3n1)CC2 ?
TAAR1 antagonist: 2; TAAR1 agonist: -1; OX1R antag-1: 73*; OX1R antag-2: -10; CHO parental Ca: -15; GPR7 antag: 29

How did CCCCN(C(=O)c1cc(=O)[nH]c2ccccc12)c1c(N)n(CCC)c(=O)[nH]c1=O do in these assays?
OX1R antag-1: 80*; OX1R antag-2: -19; CHO parental Ca: -8; GPR7 antag: -12

Results for Cc1cc(Nc2ccc(OC(F)F)cc2)cc(=O)n1-c1ccc(OC(F)F)cc1 ?
TAAR1 antagonist: 13; TAAR1 agonist: 0

What do the screens show for `Nc1nc(SCC(=O)c2ccc([N+](=O)[O-])cc2)n[nH]1`?
TAAR1 antagonist: 10; TAAR1 agonist: 2; OX1R antag-1: 49*; OX1R antag-2: -5; CHO parental Ca: -9; GPR7 antag: 0

What do the screens show for `O=C(NC(=S)NCc1cccnc1)c1ccc([N+](=O)[O-])cc1`?
TAAR1 antagonist: 13; TAAR1 agonist: -1; OX1R antag-1: 75*; OX1R antag-2: -17; CHO parental Ca: -11; GPR7 antag: 1

Results for N#C/C(=C\c1ccc(N2CCCCC2)o1)C(N)=O ?
TAAR1 antagonist: 13; TAAR1 agonist: 23; OX1R antag-1: 42*; OX1R antag-2: 1; CHO parental Ca: -4; GPR7 antag: -16

Results for Cc1ccc(NC(=O)CN(C)S(=O)(=O)c2cccs2)c(Br)c1 ?
TAAR1 antagonist: -24; TAAR1 agonist: 2; OX1R antag-1: 21; OX1R antag-2: -31; CHO parental Ca: -11; GPR7 antag: -13

Results for Cc1ccc(-c2csc(N3CCN(c4cc5c(cc4Cl)nc(-c4ccncc4)n5CCN4CCCCC4)CC3)n2)cc1 ?
TAAR1 antagonist: 7; TAAR1 agonist: 0; OX1R antag-1: 18; OX1R antag-2: -22; CHO parental Ca: -40; GPR7 antag: -16

Results for O=C(NC(Nc1nc2ccc([N+](=O)[O-])cc2s1)(C(F)(F)F)C(F)(F)F)c1cccnc1 ?
TAAR1 antagonist: -32; TAAR1 agonist: 17; OX1R antag-1: 59*; OX1R antag-2: -2; CHO parental Ca: 6; GPR7 antag: -1

Results for Cc1c(Cl)cnc(NC(=O)COC(=O)Cc2coc3ccc4ccccc4c23)c1Cl ?
TAAR1 antagonist: -11; TAAR1 agonist: -1; OX1R antag-1: 19; OX1R antag-2: -10; CHO parental Ca: -15; GPR7 antag: 9
